Test results reported in article PMC10731006 (Heliyon, 2023).
≈ marks a conversion by molar mass, not a printed value. Entries after “also recorded” stand apart in the source; their conditions may differ.

Tests used:
[1] = system: Escherichia coli (ATCC 25922); experiment: Micro-broth dilution assay; type: cell-based; conditions: ATCC25922, read-out: MIC EC
[2] = system: Gram-positive and Gram-negative bacterial test strains; experiment: Antibacterial activity, whole panel of test strains; type: cell-based
Method in brief: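 Disc diffusion followed CLSI (2012). Test compound at 10, 50 and 100 μg/disc was loaded on 6-mm blank filter discs laid on Mueller Hinton agar seeded at 10^6 cells/ml. Strains were S. aureus ATCC 10145, B. cereus ATCC 11778, B. subtilis ATCC 6633, P. aeruginosa ATCC 13048 and E. coli ATCC 25922. Inhibition zones were recorded.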

[3] = system: cancer cell lines (U87, MCF-7 and A549) compared to normal cells (HDF); experiment: MTT cytotoxicity, cancer cell lines compared to normal cells; type: cell-based, human; conditions: 96 h treatment
Method in brief: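 A549 and MCF7 grown in RPMI 1640, HDF and U87 in DMEM, each with 10% FCS, 2 mM L-glutamine, 1% pen-strep, 37 °C, 5% CO2. Cells at 1 × 10^4 cells/ml were adhered overnight, then exposed 96 h to test compound (final 1–600 […] in medium). Controls were blank, untreated, DMSO-matched and cisplatin (1–100 μM/mL). MTT 5 mg/ml for 4 h; DMSO-solubilised formazan read at 540 nm, triplicate. IC50 from curve fitting; selectivity index = HDF IC50 / cancer-line IC50.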

[4] = DPPH radical scavenging assay
[5] = system: Pseudomonas aeruginosa (ATCC 13048); experiment: Micro-broth dilution assay; type: cell-based; conditions: ATCC13048, read-out: MIC PA
[6] = system: glioblastoma (U-87 MG) cells; experiment: MTT cytotoxicity assay, U-87 MG; type: cell-based, human; conditions: for IC50: Homo sapiens, U-87 MG, 96 h, read-out: IC50 U87; for SI U87 (selectivity index): IC50 in HDF / IC50 in U87, 96 h
Method in brief: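 U-87 MG cells were cultured in DMEM with 10% FCS, 2 mM L-glutamine and 1% penicillin-streptomycin at 37 °C, 5% CO2. Seeding was 1 × 10^4 cells/ml; after overnight adherence, test compound diluted in medium (six final levels, 1–600) was applied for 96 h alongside DMSO-matched and cisplatin controls. Read-out: MTT 5 mg/ml for 4 h, DMSO solubilisation, A540, in triplicate, IC50 fitted. SI = IC50 in HDF / IC50 in U87.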

B. subtilis (ATCC 6633) [7] = experiment: Agar diffusion test, B. subtilis; type: cell-based; conditions: Bacillus subtilis, ATCC6633, read-out: Zone of inhibition BS
[8] = system: Bacillus cereus (ATCC 11778); experiment: Agar diffusion test, B. cereus; type: cell-based; conditions: ATCC11778, read-out: Zone of inhibition BC
[9] = ABTS radical scavenging assay
[10] = system: Bacillus cereus (ATCC 11778); experiment: Micro-broth dilution assay; type: cell-based; conditions: ATCC11778, read-out: MIC BC
B. subtilis (ATCC 6633) [11] = experiment: Micro-broth dilution assay; type: cell-based; conditions: Bacillus subtilis, ATCC6633, read-out: MIC BS
[12] = system: non-small cell lung cancer (A549) cells; experiment: MTT cytotoxicity assay, A549; type: cell-based, human; conditions: for IC50: Homo sapiens, A549, 96 h, read-out: IC50 A549; for SI A549 (selectivity index): IC50 in HDF / IC50 in A549, 96 h
Method in brief: (§1)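 Cells were grown in RPMI 1640 with 10% FCS, 2 mM L-glutamine and 1% penicillin-streptomycin at 37 °C under 5% CO2. They were seeded at 1 × 10^4 cells/ml, left overnight to adhere, and exposed 96 h to test compound diluted in medium (six final levels, 1–600), with DMSO-matched and cisplatin controls. MTT at 5 mg/ml was added for 4 h, formazan dissolved in DMSO, and A540 read, in triplicate. IC50 was fitted from the data. SI = IC50 in HDF / IC50 in this line.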

[13] = system: human dermal fibroblast (HDF, human dermal cell line); experiment: MTT cytotoxicity assay, normal cells; type: cell-based; conditions: Homo sapiens, Fibroblast, 96 h, read-out: IC50 HDF
Method in brief: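 Human dermal fibroblasts were maintained in DMEM with 10% FCS, 2 mM L-glutamine and 1% penicillin-streptomycin (37 °C, 5% CO2). They were seeded at 1 × 10^4 cells/ml, allowed to adhere overnight, then treated 96 h with serially diluted test compound (six final levels, 1–600) beside DMSO-matched vehicle and cisplatin controls. Then MTT 5 mg/ml was added for 4 h, formazan taken up in DMSO, and absorbance read at 540 nm, in triplicate. IC50 was fitted.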

[14] = system: Staphylococcus aureus (ATCC 10145); experiment: Micro-broth dilution assay; type: cell-based; conditions: ATCC10145, read-out: MIC SA
[15] = system: breast cancer (MCF7) cells; experiment: MTT cytotoxicity assay, MCF7; type: cell-based, human; conditions: for IC50: Homo sapiens, MCF7, 96 h, read-out: IC50 MCF-7; for SI MCF-7 (selectivity index): IC50 in HDF / IC50 in MCF-7, 96 h
Method in brief: as §1

[16] = system: Pseudomonas aeruginosa (ATCC 13048); experiment: Agar diffusion test, P. aeruginosa; type: cell-based; conditions: ATCC13048, read-out: Zone of inhibition PA
[17] = system: Escherichia coli (ATCC 25922); experiment: Agar diffusion test, E. coli; type: cell-based; conditions: ATCC25922, read-out: Zone of inhibition EC

| SMILES | MIC [1] [µg/mL] | IC50 ± SD, DPPH [4] [µg/mL] | % inhibition ±SD, DPPH ([4]; 10 μg/ml) [%] | % inhibition ±SD, DPPH ([4]; 25 μg/ml) [%] | % inhibition ±SD, DPPH ([4]; 50 μg/ml) [%] | % inhibition ±SD, DPPH ([4]; 100 μg/ml) [%] | MIC [5] [µg/mL] | IC50 [6] [µM] | SI U87 (selectivity index) [6] | IC50 ± SD, ABTS [9] [µg/mL] | % inhibition ±SD, ABTS ([9]; 5 μg/ml) [%] | % inhibition ±SD, ABTS ([9]; 10 μg/ml) [%] | % inhibition ±SD, ABTS ([9]; 25 μg/ml) [%] | % inhibition ±SD, ABTS ([9]; 50 μg/ml) [%] | % inhibition ±SD, ABTS ([9]; 100 μg/ml) [%] | MIC [10] [µg/mL] | MIC (B. subtilis (ATCC 6633) [11]) [µg/mL] | IC50 [12] [µM] | SI A549 (selectivity index) [12] | IC50 [13] [µM] | other results |
| --- | --- | --- | --- | --- | --- | --- | --- | --- | --- | --- | --- | --- | --- | --- | --- | --- | --- | --- | --- | --- | --- |
| COC(=O)c1cn(C2CC2)c2cc(N3CCN(C(=O)c4c(C)nnn4Cc4ccc(F)cc4)CC3)c(F)cc2c1=O [Compound 6a, methyl 7-(4-(1-(4-fluorobenzyl)-4-methyl-1H-1,2,3-triazole-5-carbonyl)piperazin-1-yl)-1-cyclopropyl-6-fluoro-4-oxo-1,4-dihydroquinoline-3-carboxylate] | > 500 | 32.6 ± 2.9 (≈ 57.9 µM) | 40.2 ± 0.4 | 47.2 ± 1.0 | 53.2 ± 0.9 | 63.3 ± 0.8 | > 500 | 34.6 ± 7.8 | 14.6 | 17.8 ± 1.1 (≈ 31.6 µM) | 22.7 ± 0.2 | 48.7 ± 0.5 | 53.5 ± 0.3 | 71.1 ± 1.0 | 75.5 ± 0.5 | 500 (≈ 889 µM) | 500 (≈ 889 µM) | 139 ± 9.3 | 3.6 | 504 ± 19.9 | antibacterial activity in words [2]: bioactivity against Gram-positive bacterial test strains; cytotoxic / anti-proliferative activity in words [3]: remarkable anti-proliferative activity against all three cell-lines; also recorded: significant cytotoxic activity against all cancer cell lines; % inhibition ±SD, DPPH ([4]; 5 μg/ml): 27.04 ± 0.2%; zone of inhibition at 100 µg/disc (B. subtilis (ATCC 6633) [7]): 11.3 ± 1.2 mm; zone of inhibition at 300 µg/disc (B. subtilis (ATCC 6633) [7]): 13.1 ± 0.6 mm; zone of inhibition at 500 µg/disc (B. subtilis (ATCC 6633) [7]): 14.6 ± 0.7 mm; zone of inhibition at 100 µg/disc [8]: 12.7 ± 0.6 mm; zone of inhibition at 300 µg/disc [8]: 14.6 ± 0.3 mm; zone of inhibition at 500 µg/disc [8]: 15.3 ± 0.3 mm; MIC [14]: > 500 µg/mL; IC50 [15]: 112 ± 10.1 µM; SI MCF-7 (selectivity index) [15]: 4.5 |
| COC(=O)c1cn(C2CC2)c2cc(N3CCN(C(=O)c4c(C)nnn4-c4ccc(F)cc4)CC3)c(F)cc2c1=O [Compound 6f, methyl 7-(4-(1-(4-fluorophenyl)-4-methyl-1H-1,2,3-triazole-5-carbonyl)piperazin-1-yl)-1-cyclopropyl-6-fluoro-4-oxo-1,4-dihydroquinoline-3-carboxylate] | > 500 | 56.2 ± 2.1 (≈ 102 µM) | 20.7 ± 0.8 | 39.5 ± 0.5 | 48.9 ± 0.4 | 66.9 ± 0.3 | > 500 | 7.9 ± 2.3 | 18 | 39.2 ± 2.1 (≈ 71.5 µM) | 13.3 ± 0.6 | 29.7 ± 0.7 | 46.1 ± 0.1 | 54.1 ± 0.7 | 64.2 ± 0.4 | > 500 | > 500 | 104 ± 4.5 | 1.4 | 142 ± 4.1 | antibacterial activity in words [2]: deprived of any antibacterial activity; cytotoxic / anti-proliferative activity in words [3]: significant cytotoxic activity against only U-87 and MCF-7 cancer cell lines; % inhibition ±SD, DPPH ([4]; 5 μg/ml): 10.6 ± 0.9%; MIC [14]: > 500 µg/mL; IC50 [15]: 10.6 ± 3 µM; SI MCF-7 (selectivity index) [15]: 13.3 |
| Cc1c(C)c2c(c(C)c1O)CCC(C)(C(=O)O)O2 (stereo not shown) [Trolox®, reference compound] |  | 5.2 ± 0.3 (≈ 20.8 µM) |  |  |  |  |  |  |  | 2.7 ± 0.2 (≈ 10.8 µM) |  |  |  |  |  |  |  |  |  |  |  |
| COC(=O)c1cn(C2CC2)c2cc(N3CCN(C(=O)c4c(C)nnn4-c4ccc([N+](=O)[O-])cc4)CC3)c(F)cc2c1=O [Compound 6e, methyl 7-(4-(1-(4-nitrophenyl)-4-methyl-1H-1,2,3-triazole-5-carbonyl)piperazin-1-yl)-1-cyclopropyl-6-fluoro-4-oxo-1,4-dihydroquinoline-3-carboxylate] | > 500 | 18.5 ± 1.6 (≈ 32.1 µM) | 33.8 ± 0.5 | 54.5 ± 0.4 | 60.7 ± 0.8 | 67.9 ± 0.6 | > 500 | 45 ± 7.1 | 1.8 | 24.2 ± 1.0 (≈ 42 µM) | 14.9 ± 1.4 | 37.0 ± 0.2 | 50.3 ± 0.5 | 71.2 ± 0.2 | 74.3 ± 0.4 | > 500 | > 500 | 79 ± 4.7 | 1.1 | 83 ± 5.8 | % inhibition ±SD, DPPH ([4]; 5 μg/ml): 17.1 ± 0.6%; zone of inhibition at 100 µg/disc (B. subtilis (ATCC 6633) [7]): 9.6 ± 0.6 mm; zone of inhibition at 300 µg/disc (B. subtilis (ATCC 6633) [7]): 13.1 ± 0.3 mm; zone of inhibition at 500 µg/disc (B. subtilis (ATCC 6633) [7]): 14.3 ± 0.6 mm; zone of inhibition at 100 µg/disc [8]: 10.3 ± 0.6 mm; zone of inhibition at 300 µg/disc [8]: 11.3 ± 0.6 mm; zone of inhibition at 500 µg/disc [8]: 13.3 ± 0.6 mm; MIC [14]: > 500 µg/mL; IC50 [15]: 58.6 ± 5.9 µM; SI MCF-7 (selectivity index) [15]: 1.4 |
| COC(=O)c1cn(C2CC2)c2cc(N3CCN(C(=O)c4c(C)nnn4Cc4cccc(F)c4)CC3)c(F)cc2c1=O [Compound 6b, methyl 7-(4-(1-(3-fluorobenzyl)-4-methyl-1H-1,2,3-triazole-5-carbonyl)piperazin-1-yl)-1-cyclopropyl-6-fluoro-4-oxo-1,4-dihydroquinoline-3-carboxylate] | 500 (≈ 889 µM) | 32.4 ± 1.1 (≈ 57.6 µM) | 18.9 ± 0.3 | 40.6 ± 0.9 | 58.5 ± 0.6 | 84.1 ± 0.2 | 500 (≈ 889 µM) | 1.2 ± 0.8 | 142.3 | 35.3 ± 1.6 (≈ 62.7 µM) | 11.8 ± 0.5 | 28.3 ± 0.4 | 43.4 ± 0.3 | 53.9 ± 0.8 | 72.9 ± 0.5 | > 500 | > 500 | 29.4 ± 6.2 | 5.8 | 171 ± 8.1 | antibacterial activity in words [2]: activity against Gram-negative ones without inhibiting the Gram-positive test strains; cytotoxic / anti-proliferative activity in words [3]: remarkable anti-proliferative activity against all three cell-lines; also recorded: significant cytotoxic activity against all cancer cell lines; zone of inhibition at 100 µg/disc [16]: 12.3 ± 0.7 mm; zone of inhibition at 300 µg/disc [16]: 13.6 ± 0.6 mm; zone of inhibition at 500 µg/disc [16]: 15.3 ± 0.3 mm; zone of inhibition at 100 µg/disc [17]: 10.6 ± 1.2 mm; zone of inhibition at 300 µg/disc [17]: 13.3 ± 1.5 mm; zone of inhibition at 500 µg/disc [17]: 14.7 ± 0.6 mm; MIC [14]: > 500 µg/mL; IC50 [15]: 10.6 ± 2.3 µM; SI MCF-7 (selectivity index) [15]: 16.1 |
